From ChEMBL document CHEMBL1121713, “Synthesis and antiinflammatory activity of metabolites of piroxicam” (1981)
Activity calls are given as the source filed them. No cut-off for these calls is given here.

Key:
[1] = test system: Rattus norvegicus; experiment: Antiinflammatory activity of compound expressed as percentage inhibition of carrageenan edema 4 hr after an oral dose of 33 mg/kg.; assay type: functional
In short: (§1)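 Rat carrageenan paw edema, subplantar carrageenan injection, per Winter et al. Oral dosing in water with 4% polyethylene glycol and 0.2% Tween 80, dilute NaOH added as needed to dissolve. Six rats per treated group, eight per vehicle-only or phenylbutazone group, run concurrently. Read-out is mean % inhibition of edema 4 h after the dose versus vehicle controls.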

[2] = test system: Rattus norvegicus; experiment: Antiinflammatory activity of compound expressed as percentage inhibition of carrageenan edema 4 hr after an oral dose of 10 mg/kg.; assay type: functional; in short: as §1
[3] = test system: Rattus norvegicus; experiment: Antiinflammatory activity of compound expressed as percentage inhibition of carrageenan edema 4 hr after an oral dose of 10 mg/kg; Not available; assay type: functional, organism-based; set-up: dose 10 mg/kg; in short: as §1

Row | Structure (SMILES) | inhibition in vivo at 33 mg/kg [1] | inhibition in vivo at 10 mg/kg [2] | inhibition [3]
1 | CN1C(C(=O)Nc2ncccc2O)=C(O)c2ccccc2S1(=O)=O | 41% | 13% | 
2 | CCCCC1C(=O)N(c2ccccc2)N(c2ccccc2)C1=O [PHENYLBUTAZONE] | 50% | 35% | 
3 | CN1C(C(=O)Nc2cc(O)ccn2)=C(O)c2ccccc2S1(=O)=O | 24% | 10% | 
4 | CN1CC(=O)c2ccccc2S1(=O)=O | 8% |  | inactive
5 | CN1c2c(n3ccccc3nc2=O)-c2ccccc2S1(=O)=O | 46% | 38% | 
6 | CN1C(C(=O)Nc2cccc(O)n2)=C(O)c2ccccc2S1(=O)=O | 40% | 31% | 
7 | O=C1NS(=O)(=O)c2ccccc21 [SACCHARIN] | 0% |  | 
8 | CN1C(C(=O)Nc2ccccn2)=C(O)c2ccccc2S1(=O)=O [PIROXICAM] | 75% | 67% | 
9 | CN1C(=O)c2ccccc2S1(=O)=O | 12% |  | 
10 | CN1C(C(=O)Nc2ccc(O)cn2)=C(O)c2ccccc2S1(=O)=O [HYDROXY PIROXICAM METABOLITE] | 17% | 15% | 
11 | CN1C(C(=O)O)=C(O)c2ccccc2S1(=O)=O | 0% |  | 
